Series [1] deals with T1, Prostaglandin D2 receptor 2 (Homo sapiens, UniProt Q9Y5Y4).
T1 sequence (Q9Y5Y4 whole entry): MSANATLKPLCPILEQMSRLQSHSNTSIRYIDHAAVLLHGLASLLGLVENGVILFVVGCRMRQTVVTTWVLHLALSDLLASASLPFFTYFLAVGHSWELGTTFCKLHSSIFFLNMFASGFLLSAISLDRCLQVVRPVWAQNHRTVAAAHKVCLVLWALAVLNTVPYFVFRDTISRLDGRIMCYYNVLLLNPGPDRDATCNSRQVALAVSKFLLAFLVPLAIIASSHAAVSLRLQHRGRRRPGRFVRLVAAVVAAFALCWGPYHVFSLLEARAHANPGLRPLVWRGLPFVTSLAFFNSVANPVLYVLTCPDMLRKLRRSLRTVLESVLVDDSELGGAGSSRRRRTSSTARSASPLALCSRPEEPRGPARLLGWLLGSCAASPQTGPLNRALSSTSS
Description: Displacement of [3H]PGD2 from human CRTh2 receptor. A digest of the protocol:
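Human CRTh2 binding assay run in assay buffer. IC50 reported as the mean of at least three experiments.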

In series [2] the target is T1, Prostaglandin D2 receptor 2. Description: Antagonist activity at PGD2-induced human CRTh2 receptor activation expressed in HEK293 cells assessed as intracellular Ca2+ liberation by FLIPR assay. Format: functional, cell-based. A digest of the protocol: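 HEK-293 cells stably expressing human CRTh2 were stimulated with PGD2. Antagonism of intracellular Ca2+ liberation was read by FLIPR. IC50 is the mean of at least three experiments.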

Series [3] is described as follows: Oral bioavailability in Wistar rat at 10 mg/kg. Format: ADME, organism-based. To be noted: in vivo. The essentials: (§1)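 Single doses given to three male Wistar rats per route: 10 mg/kg orally and 1 mg/kg intravenously, as a solution in 20% propyleneglycol/80% buffer. Plasma PK parameters were derived. CL, terminal T1/2 and Vss come from the intravenous arm. AUC0–last comes from the oral arm.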

Series [4] is described as follows: Volume of distribution at steady state in Wistar rat at 10 mg/kg, po and 1 mg/kg, iv. Format: ADME, organism-based. To be noted: in vivo, read-out: Vdss. The essentials:
as §1

The nature of series [5]: Terminal half life in Wistar rat at 10 mg/kg, po and 1 mg/kg, iv. The series is classed as ADME, organism-based. To be noted: in vivo, read-out: beta t1/2 (converted). A digest of the protocol: as §1
A short description of series [6]: Clearance in Wistar rat at 10 mg/kg, po and 1 mg/kg, iv. Format: ADME, organism-based. To be noted: in vivo. A digest of the protocol: as §1
Series [7] in a line: Cmax in Wistar rat at 10 mg/kg, po and 1 mg/kg, iv. The series is classed as ADME, organism-based. To be noted: in vivo. A digest of the protocol: as §1
Series [8] can be described thus: AUC (0 to last) in Wistar rat at 10 mg/kg, po. The series is classed as ADME, organism-based. Details: time 0 - last, dose 10 mg/kg, route oral. To be noted: plasma. The essentials:
as §1

Series [9] can be described thus: Stability in simulated intestinal fluid after 4 hrs by LC/MS analysis. To be noted: read-out: Stability. The series is classed as physicochemical. The essentials: (§2)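 Compound incubated in simulated gastric fluid for 1 h or simulated intestinal fluid for 4 h. Unchanged parent recovered and measured by LC–MS, expressed as % parent.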
A short description of series [10]: Stability in simulated gastric fluid after 1hr by LC/MS analysis. The series is classed as physicochemical. To be noted: read-out: Stability. The essentials:
as §2

Series [11] can be described thus: Solubility of the compound in buffer at pH 4. Format: physicochemical. The essentials:
(§3)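 Solubility measured in buffered aqueous solution at pH 4 and pH 7, and in water, where the final pH of the aqueous solution was 4.6.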

Series [12] can be described thus: Solubility of the compound in buffer at pH 7. The series is classed as physicochemical. A digest of the protocol: as §3
The nature of series [13]: Aqueous solubility of the compound in water at pH 4.6. The series is classed as physicochemical. The essentials:
as §3

The nature of series [14]: Metabolic stability in human plasma assessed as compound remaining after 4 hrs. Format: ADME, cell-free. To be noted: read-out: Stability. The essentials:
(§4)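 Compound incubated in rat and human plasma for up to 4 h. Unchanged parent quantified by LC–MS, reported as % parent remaining at 4 h plus elimination half-life.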

A short description of series [15]: Metabolic stability in rat plasma assessed as compound remaining after 4 hrs. Format: ADME, cell-free. To be noted: read-out: Stability. A digest of the protocol: as §4
The next series addresses Cytochrome P450 2D6 (Homo sapiens, UniProt P10635). As to the kind of experiment: Inhibition of CYP2D6 (unknown origin). The series is classed as ADME.
The target in another series is Cytochrome P450 3A4 (Homo sapiens, UniProt P08684). As to the kind of experiment: Inhibition of CYP3A4 (unknown origin). The series is classed as ADME.
Sequence of Cytochrome P450 3A4 (P08684 whole entry): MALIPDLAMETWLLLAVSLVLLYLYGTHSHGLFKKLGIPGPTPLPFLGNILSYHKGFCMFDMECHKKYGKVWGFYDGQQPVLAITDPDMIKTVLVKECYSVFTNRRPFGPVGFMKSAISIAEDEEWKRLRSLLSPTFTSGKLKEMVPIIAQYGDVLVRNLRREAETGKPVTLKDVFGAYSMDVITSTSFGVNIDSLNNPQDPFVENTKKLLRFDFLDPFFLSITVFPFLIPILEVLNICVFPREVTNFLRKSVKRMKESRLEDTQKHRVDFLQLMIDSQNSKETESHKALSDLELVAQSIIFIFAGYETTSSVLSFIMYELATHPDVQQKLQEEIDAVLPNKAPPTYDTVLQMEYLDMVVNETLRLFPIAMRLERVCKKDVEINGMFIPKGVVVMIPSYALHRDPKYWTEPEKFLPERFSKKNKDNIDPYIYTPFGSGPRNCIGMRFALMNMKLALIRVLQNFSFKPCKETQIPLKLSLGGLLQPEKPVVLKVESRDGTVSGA
In the next series the target is Cytochrome P450 2C9 (Homo sapiens, UniProt P11712). Description: Inhibition of CYP2C9 (unknown origin). Format: ADME.
Sequence of Cytochrome P450 2C9 (P11712 whole entry): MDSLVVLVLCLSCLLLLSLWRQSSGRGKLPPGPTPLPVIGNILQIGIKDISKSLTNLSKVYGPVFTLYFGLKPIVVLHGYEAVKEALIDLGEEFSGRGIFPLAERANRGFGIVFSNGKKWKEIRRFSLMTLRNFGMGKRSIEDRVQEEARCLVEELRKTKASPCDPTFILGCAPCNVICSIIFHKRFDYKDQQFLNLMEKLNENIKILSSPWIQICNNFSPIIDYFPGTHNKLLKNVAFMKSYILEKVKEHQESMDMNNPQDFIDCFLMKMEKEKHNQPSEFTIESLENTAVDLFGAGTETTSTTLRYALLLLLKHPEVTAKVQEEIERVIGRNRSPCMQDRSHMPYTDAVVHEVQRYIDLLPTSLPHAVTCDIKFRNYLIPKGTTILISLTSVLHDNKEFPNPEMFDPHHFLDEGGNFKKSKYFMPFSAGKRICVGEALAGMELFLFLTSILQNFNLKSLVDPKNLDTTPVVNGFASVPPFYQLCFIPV
Series [16] deals with Prostaglandin E2 receptor EP4 subtype (Homo sapiens, UniProt P35408). As to the kind of experiment: Inhibition of PGE2 binding to human EP4 receptor.
Sequence of Prostaglandin E2 receptor EP4 subtype (P35408 whole entry): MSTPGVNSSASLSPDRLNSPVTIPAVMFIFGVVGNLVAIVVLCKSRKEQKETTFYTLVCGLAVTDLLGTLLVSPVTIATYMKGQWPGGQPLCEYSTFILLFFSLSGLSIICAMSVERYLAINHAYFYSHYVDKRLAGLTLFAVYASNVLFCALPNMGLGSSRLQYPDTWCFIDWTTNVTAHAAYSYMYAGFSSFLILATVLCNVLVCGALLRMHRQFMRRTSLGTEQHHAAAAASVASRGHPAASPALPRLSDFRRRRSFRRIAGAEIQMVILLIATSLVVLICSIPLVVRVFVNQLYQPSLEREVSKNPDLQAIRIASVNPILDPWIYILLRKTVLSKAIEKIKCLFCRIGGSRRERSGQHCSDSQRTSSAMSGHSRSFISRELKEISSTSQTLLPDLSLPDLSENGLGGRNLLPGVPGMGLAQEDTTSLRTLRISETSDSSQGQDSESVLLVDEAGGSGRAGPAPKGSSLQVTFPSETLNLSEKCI
In series [17] the target is T2, Prostaglandin E2 receptor EP3 subtype (Homo sapiens, UniProt P43115).
T2 sequence (P43115 whole entry): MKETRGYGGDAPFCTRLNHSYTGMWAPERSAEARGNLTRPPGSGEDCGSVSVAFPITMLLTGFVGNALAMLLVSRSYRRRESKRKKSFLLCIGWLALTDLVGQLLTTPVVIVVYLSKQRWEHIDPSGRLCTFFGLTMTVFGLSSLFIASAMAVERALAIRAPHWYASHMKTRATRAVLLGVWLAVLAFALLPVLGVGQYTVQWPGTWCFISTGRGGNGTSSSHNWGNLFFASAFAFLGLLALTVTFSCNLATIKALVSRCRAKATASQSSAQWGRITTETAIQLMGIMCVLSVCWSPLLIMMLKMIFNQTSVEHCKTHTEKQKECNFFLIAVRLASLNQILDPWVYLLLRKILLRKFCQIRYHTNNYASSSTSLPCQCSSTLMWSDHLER
As to the kind of experiment: Antagonist activity at human EP3 receptor assessed as inhibition of PGE2-induced Ca2+ mobilization by FLIPR assay. The series is classed as functional. A digest of the protocol:
(§5)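 Antagonism measured as inhibition of agonist-induced Ca2+ mobilization by FLIPR: PGE2 as agonist for human EP1 and EP3, U46619 as agonist for human TP. Values are IC50.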

Series [18] has as its target T3, Prostaglandin E2 receptor EP1 subtype (Homo sapiens, UniProt P34995).
T3 sequence (P34995 whole entry): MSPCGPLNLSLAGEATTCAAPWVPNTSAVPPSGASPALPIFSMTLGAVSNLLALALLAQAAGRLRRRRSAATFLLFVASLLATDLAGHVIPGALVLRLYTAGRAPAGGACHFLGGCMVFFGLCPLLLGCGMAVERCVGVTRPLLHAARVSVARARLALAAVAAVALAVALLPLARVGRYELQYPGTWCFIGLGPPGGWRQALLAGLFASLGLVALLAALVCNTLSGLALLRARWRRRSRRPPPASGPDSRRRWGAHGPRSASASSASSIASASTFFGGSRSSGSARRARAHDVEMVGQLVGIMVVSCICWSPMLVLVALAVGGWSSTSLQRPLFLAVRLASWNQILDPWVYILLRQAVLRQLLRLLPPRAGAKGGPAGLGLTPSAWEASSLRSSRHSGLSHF
Description: Antagonist activity at human EP1 receptor assessed as inhibition of PGE2-induced Ca2+ mobilization by FLIPR assay. The series is classed as functional. A digest of the protocol: as §5

Series [19] has as its target T4, Prostaglandin D2 receptor (Homo sapiens, UniProt Q13258).
T4 sequence (Q13258 whole entry): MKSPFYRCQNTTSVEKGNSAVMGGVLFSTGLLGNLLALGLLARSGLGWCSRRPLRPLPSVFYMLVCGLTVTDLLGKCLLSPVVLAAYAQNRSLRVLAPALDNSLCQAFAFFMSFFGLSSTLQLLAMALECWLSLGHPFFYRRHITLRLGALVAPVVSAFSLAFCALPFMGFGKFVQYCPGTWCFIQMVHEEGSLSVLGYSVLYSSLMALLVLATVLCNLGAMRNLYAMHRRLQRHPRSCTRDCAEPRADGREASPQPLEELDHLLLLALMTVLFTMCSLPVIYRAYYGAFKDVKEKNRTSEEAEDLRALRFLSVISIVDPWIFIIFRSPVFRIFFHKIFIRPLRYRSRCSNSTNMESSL
As to the kind of experiment: Inhibition of PGD2 binding to human DP1 receptor.

The target of series [20] is T1, Prostaglandin D2 receptor 2. Description: Displacement of [3H]PGD2 from human CRTh2 receptor in presence of human serum albumin. The essentials:
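Human CRTh2 binding assay run with 0.5% human serum albumin added to the assay buffer to mimic binding to blood proteins. IC50 is reported as the mean of at least three experiments.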

Series [21] concerns the target Prostaglandin E2 receptor EP2 subtype (Homo sapiens, UniProt P43116). Description: Inhibition of PGE2 binding to human EP2 receptor.
Another series deals with T5, Thromboxane A2 receptor (Homo sapiens, UniProt P21731).
T5 sequence (P21731 whole entry): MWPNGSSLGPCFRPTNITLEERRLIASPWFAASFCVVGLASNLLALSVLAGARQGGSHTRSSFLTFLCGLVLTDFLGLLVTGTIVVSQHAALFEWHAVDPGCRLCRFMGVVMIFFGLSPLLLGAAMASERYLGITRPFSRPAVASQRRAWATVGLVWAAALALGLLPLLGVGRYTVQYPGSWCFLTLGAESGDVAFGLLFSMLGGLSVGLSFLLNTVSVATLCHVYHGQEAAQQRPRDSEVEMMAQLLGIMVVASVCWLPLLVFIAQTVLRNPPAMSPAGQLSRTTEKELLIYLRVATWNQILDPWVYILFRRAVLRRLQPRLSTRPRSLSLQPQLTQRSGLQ
Description: Antagonist activity at human TP2 receptor assessed as inhibition of U46619-induced Ca2+ mobilization by FLIPR assay. The series is classed as functional. A digest of the protocol: as §5

Each structure is given as a SMILES string. In brackets after ≈: the same amount, converted by molar mass.

Sequence of Cytochrome P450 2D6 (P10635 whole entry): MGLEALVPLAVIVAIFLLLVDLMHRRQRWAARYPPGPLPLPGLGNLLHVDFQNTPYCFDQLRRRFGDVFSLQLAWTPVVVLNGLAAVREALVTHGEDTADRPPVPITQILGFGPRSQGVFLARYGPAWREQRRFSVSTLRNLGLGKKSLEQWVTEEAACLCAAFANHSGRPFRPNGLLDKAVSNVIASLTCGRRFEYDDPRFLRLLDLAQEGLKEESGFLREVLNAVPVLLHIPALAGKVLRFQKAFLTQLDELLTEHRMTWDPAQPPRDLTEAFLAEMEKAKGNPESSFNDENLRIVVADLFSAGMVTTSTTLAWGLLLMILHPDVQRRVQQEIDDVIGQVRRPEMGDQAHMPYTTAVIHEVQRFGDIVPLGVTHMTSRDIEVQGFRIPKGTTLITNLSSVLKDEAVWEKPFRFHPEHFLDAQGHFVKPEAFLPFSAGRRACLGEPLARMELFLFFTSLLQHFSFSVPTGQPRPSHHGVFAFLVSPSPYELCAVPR
Sequence of Prostaglandin E2 receptor EP2 subtype (P43116 whole entry): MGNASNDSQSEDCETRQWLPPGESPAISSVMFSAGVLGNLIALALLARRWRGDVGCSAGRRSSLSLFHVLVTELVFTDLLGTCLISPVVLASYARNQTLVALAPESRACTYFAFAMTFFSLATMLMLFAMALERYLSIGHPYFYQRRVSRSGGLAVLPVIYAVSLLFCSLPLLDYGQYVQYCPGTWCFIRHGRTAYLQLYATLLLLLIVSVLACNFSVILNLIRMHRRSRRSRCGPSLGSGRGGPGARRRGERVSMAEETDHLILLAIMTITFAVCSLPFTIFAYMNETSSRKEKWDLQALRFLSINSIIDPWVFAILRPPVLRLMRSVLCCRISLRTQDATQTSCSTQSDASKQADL

On to `N#C/C(=C\c1cn(CC(=O)O)c2ccccc12)C(=O)Nc1cccc(Br)c1`, for which the half-inhibitory concentration (IC50) in [1] is 500 nM; in [2] it was 600 nM.

In series [1], `Cc1cccc2c(/C=C(\C#N)C(=O)N(C)c3ccccc3)cn(CC(=O)O)c12` had a concentration for half-maximal inhibition (IC50) of 140 nM.

As to `O=C(O)Cn1cc(/C=C(\Cl)C(=O)Nc2ccccc2)c2ccccc21`, the concentration for half-maximal inhibition (IC50) in [1] was found to be 560 nM.

In [1], `CN(C(=O)/C(C#N)=C/c1cn(CC(=O)O)c2ccccc12)c1ccccc1` yielded an IC50 of 15 nM.

The compound `Cc1ccc2c(/C=C(\C#N)C(=O)N(C)c3ccccc3)cn(CC(=O)O)c2c1` returned an IC50 in series [1] of 690 nM.

For `O=C(O)Cn1c2ccccc2c2cc(C(=O)Nc3ccccc3)ccc21`, the concentration for half-maximal inhibition (IC50) in [1] was 490 nM.

As to `N#C/C(=C\c1cn(CC(=O)O)c2ccccc12)C(=O)N(CCc1ccccc1)c1ccccc1`, the half-maximal inhibitory concentration (IC50) in series [1] was 10 nM.

On to `CCCCN(C(=O)/C(C#N)=C/c1cn(CC(=O)O)c2ccccc12)c1ccccc1`, for which, in [1], the half-inhibitory concentration (IC50) was found to be 20 nM.

`C/C(=C(/C#N)C(=O)Nc1ccccc1)c1cn(CC(=O)O)c2ccccc12` returned a half-inhibitory concentration (IC50) in [1] of 510 nM.

As to `N#C/C(=C\c1cn(CC(=O)O)c2ccccc12)C(=O)N1Cc2ccccc2Cc2ccccc21`, the 50% inhibitory concentration (IC50) in series [1] amounted to 7 nM.

On to `N#C/C(=C\c1cn(CCC(=O)O)c2ccccc12)C(=O)Nc1ccccc1`, for which the half-inhibitory concentration (IC50) in series [1] came out at 5900 nM.

As for `CN(C(=O)/C(C#N)=C/c1cn(CC(=O)O)c2cccc(Cl)c12)c1ccccc1`, in series [1], the IC50 was 5 nM.

The compound `O=C(O)Cn1cc(/C=C/C(=O)Nc2ccccc2)c2ccccc21` showed an IC50 in series [1] of 4400 nM.

`O=C(O)Cn1c2c(c3ccccc31)CN(C(=O)c1ccccc1)CC2` came in with a bioavailability in series [3] of 14%. Also, in [4], the Vd was 0.5 L/kg. The half-life in [5] was 138 min. In [6], this compound displayed a clearance of 4.6 mL/min/kg. The highest concentration (Cmax) in series [7] stood at 600 ng/mL. In addition, in [8], the AUC(0-t) worked out at 6300 ng·h/mL. Also, the remaining at 4 h in [9] was 100%; in [14], 90%; in series [15], 90%. Besides, the remaining at 1 h in series [10] was 100%. The solubility was found to be 515 µg/mL (≈ 1540 µM) in series [11], 810 µg/mL (≈ 2420 µM) in series [12] and 64 µg/mL (≈ 191 µM) in series [13]. Moreover, the 50% inhibitory concentration (IC50) against Cytochrome P450 2D6 was > 50 µM; on Cytochrome P450 3A4 it was > 50 µM; against Cytochrome P450 2C9 it was > 15 µM; in series [16], > 10 µM; in series [17], > 10 µM; in [18], > 10 µM. In addition, the half-inhibitory concentration (IC50) was > 10 µM in series [19]; 17 nM in series [1]; 15 nM in series [20]; > 10 µM in series [21]; 170 nM in [2]; > 25 µM at Thromboxane A2 receptor.

As to `CN(C(=O)/C(C#N)=C/c1cn(CC(=O)O)c2cc(Cl)ccc12)c1ccccc1`, in [1], the half-inhibitory concentration (IC50) was found to be 290 nM.

With `N#C/C(=C\c1cn(CC(=O)O)c2ccccc12)C(=O)Nc1ccccc1`, the IC50 in series [1] is 430 nM.

As for `O=C(O)Cn1c2c(c3ccccc31)CN(C(=O)Nc1ccccc1)CC2`, the IC50 in series [1] was 430 nM.
